Source: ChEMBL document CHEMBL2057082, “Discovery of N-(4-methoxy-7-methylbenzo[d]thiazol-2-yl)isonicatinamide, ML293, as a novel, selective and brain penetrant positive allosteric modulator of the muscarinic 4 (M4) receptor” (Bioorg Med Chem Lett, 2012)
pEC50: −log10 of the molar value. Active and inactive are the calls of the source. The rule behind the calls is not given here.

What was measured:
[1] = biological target: T1, Muscarinic acetylcholine receptor M2 (Homo sapiens) (UniProt P08172); assay: Activity at human M2 receptor expressed in CHO cells coexpressing Gqi5 assessed as effect on acetylcholine induced calcium mobilization up to 30 uM incubated for 144 secs prior to acetylcholine addition by Fluo-4-AM staining; assay type: functional, cell-based
T1 sequence (whole entry): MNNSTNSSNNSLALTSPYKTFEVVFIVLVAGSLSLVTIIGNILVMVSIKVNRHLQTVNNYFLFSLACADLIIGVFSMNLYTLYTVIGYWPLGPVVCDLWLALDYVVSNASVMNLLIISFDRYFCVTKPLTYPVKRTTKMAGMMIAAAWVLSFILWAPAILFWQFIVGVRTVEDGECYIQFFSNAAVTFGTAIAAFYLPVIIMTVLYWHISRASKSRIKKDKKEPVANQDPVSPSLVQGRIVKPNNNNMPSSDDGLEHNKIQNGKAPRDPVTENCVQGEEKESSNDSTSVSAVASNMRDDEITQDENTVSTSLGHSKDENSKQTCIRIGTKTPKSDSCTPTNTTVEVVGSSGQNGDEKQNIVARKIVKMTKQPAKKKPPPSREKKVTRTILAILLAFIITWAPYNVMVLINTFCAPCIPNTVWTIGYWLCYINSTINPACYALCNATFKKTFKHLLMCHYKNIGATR
Summary of the method: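 Off-target mode: CHO-K1 lines stably expressing hM1, hM3 or hM5 (wild-type) or hM2 cotransfected with Gqi5, plated 15,000 cells/well, grown overnight at 37 °C. Fluo-4 AM loading 45 min at 37 °C in HBSS/20 mM HEPES/2.5 mM probenecid. Compound (up to 30 µM, 0.3% DMSO final) added 144 s before ACh. Calcium read kinetically at 37 °C.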

Plasma [2] = assay: Fraction unbound in human plasma; assay type: ADME, cell-free
Summary of the method: (§1)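 Plasma protein binding was measured by equilibrium dialysis in human and rat plasma and reported as % unbound.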

[3] = biological target: T2, Muscarinic acetylcholine receptor M5 (Homo sapiens) (UniProt P08912); assay: Activity at human M5 receptor expressed in CHO cells coexpressing Gqi5 assessed as effect on acetylcholine induced calcium mobilization up to 30 uM incubated for 144 secs prior to acetylcholine addition by Fluo-4-AM staining; assay type: functional, cell-based
T2 sequence (whole entry): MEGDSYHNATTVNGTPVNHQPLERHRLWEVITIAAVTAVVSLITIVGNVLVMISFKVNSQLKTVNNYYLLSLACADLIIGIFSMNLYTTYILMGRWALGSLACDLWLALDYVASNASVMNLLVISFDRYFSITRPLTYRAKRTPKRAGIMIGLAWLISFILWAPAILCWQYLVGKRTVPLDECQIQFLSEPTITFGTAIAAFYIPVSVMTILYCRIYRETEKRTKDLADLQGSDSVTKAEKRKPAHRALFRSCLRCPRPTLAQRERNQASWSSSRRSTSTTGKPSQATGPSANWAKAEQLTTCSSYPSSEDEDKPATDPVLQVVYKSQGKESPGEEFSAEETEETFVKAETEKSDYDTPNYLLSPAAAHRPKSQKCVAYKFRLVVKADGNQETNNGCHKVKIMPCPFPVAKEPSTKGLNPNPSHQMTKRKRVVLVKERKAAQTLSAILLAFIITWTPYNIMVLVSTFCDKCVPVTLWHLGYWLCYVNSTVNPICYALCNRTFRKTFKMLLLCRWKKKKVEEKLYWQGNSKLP

[4] = Intrinsic clearance in rat liver microsomes; assay type: ADME, Microsome; details: read-out: CLH
Summary of the method: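 Intrinsic clearance was measured in human and rat hepatic microsomes to assess oxidative metabolism, with predicted hepatic clearance given in mL/min/kg.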

[5] = biological target: Muscarinic acetylcholine receptor M3 (Homo sapiens) (UniProt P20309); assay: Activity at human M3 receptor expressed in CHO cells coexpressing Gqi5 assessed as effect on acetylcholine induced calcium mobilization up to 30 uM incubated for 144 secs prior to acetylcholine addition by Fluo-4-AM staining; assay type: functional, cell-based
Sequence of Muscarinic acetylcholine receptor M3 (Homo sapiens) (P20309 whole entry, looked up): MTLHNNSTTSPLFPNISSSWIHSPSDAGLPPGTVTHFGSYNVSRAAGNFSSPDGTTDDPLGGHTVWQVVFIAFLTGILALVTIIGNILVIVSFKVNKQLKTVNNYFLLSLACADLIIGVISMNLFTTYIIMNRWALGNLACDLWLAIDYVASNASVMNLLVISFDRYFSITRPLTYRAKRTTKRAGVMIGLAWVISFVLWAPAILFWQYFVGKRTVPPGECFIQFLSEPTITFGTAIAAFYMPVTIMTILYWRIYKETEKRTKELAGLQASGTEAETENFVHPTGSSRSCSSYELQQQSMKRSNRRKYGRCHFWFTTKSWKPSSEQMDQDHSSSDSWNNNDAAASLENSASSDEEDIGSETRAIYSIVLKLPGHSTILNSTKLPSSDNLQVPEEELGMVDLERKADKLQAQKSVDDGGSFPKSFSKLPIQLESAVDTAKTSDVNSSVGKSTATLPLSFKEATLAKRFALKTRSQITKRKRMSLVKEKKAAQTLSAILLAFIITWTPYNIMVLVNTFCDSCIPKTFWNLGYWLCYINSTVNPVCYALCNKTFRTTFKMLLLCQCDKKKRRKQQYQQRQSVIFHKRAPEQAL

[6] = biological target: T3, Muscarinic acetylcholine receptor M4 (Homo sapiens) (UniProt P08173); assay: Positive allosteric modulation of human M4 receptor expressed in CHO-K1 cells coexpressing Gqi5 assessed as potentiation of acetylcholine-mediated calcium mobilization incubated for 144 secs prior to acetylcholine addition by Fluo-4-AM staining relative to acetylcholine; assay type: functional, cell-based
T3 sequence (whole entry): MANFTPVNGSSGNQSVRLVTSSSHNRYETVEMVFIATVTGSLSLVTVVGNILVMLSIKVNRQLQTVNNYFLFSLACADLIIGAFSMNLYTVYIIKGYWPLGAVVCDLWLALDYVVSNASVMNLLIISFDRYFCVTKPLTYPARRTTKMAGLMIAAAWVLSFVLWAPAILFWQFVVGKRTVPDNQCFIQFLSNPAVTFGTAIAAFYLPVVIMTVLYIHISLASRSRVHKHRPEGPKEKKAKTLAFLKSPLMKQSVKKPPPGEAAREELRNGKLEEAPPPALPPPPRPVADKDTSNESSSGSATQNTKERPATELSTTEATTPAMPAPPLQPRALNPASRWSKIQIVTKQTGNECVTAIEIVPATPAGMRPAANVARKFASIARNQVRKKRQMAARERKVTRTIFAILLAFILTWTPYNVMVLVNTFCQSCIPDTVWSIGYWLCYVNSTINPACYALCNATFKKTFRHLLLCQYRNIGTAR
Summary of the method: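 hM4-Gqi5 CHO-K1 cells, plated overnight, loaded with Fluo-4 AM (45 min, 37 °C). Compound (0.3% DMSO final) preincubated 144 s, then ACh EC20 added, and EC80 added 86 s later; 1 mM ACh wells for normalization. Calcium read at 37 °C, normalized to baseline and then to maximal ACh response. EC50 from four-parameter logistic fit; three independent determinations in triplicate.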

[7] = Half life in rat at 1 mg/kg, iv; assay type: ADME, organism-based; design: dose 1 mg/kg, route intravenous; details: in vivo
[8] = AUC in rat at 1 mg/kg, iv; assay type: ADME, organism-based; design: dose 1 mg/kg, route intravenous; details: plasma
[9] = Plasma clearance in rat at 1mg/kg, iv; assay type: ADME, organism-based
[10] = Plasma concentration in rat at 10 mg/kg, po administered as single dose measured at 1 hr; assay type: ADME, organism-based; design: dose 10 mg/kg, route oral
Summary of the method: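 Rats received a single 10 mg/kg oral dose. At 1 h, drug was measured in brain (ng/g), plasma and hepatic portal vein, and brain:plasma and HPV:plasma ratios were calculated.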

Plasma [11] = assay: Fraction unbound in rat plasma; assay type: ADME, cell-free; summary of the method: as §1
Brain = assay: Fraction unbound in rat brain homogenate; assay type: ADME, tissue-based
Summary of the method: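 Binding was measured in rat brain homogenate and reported as % unbound fraction.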

[12] = biological target: T4, Muscarinic acetylcholine receptor M4 (Homo sapiens, UniProt P08173); assay: Positive allosteric modulation of human M4 receptor expressed in CHO-K1 cells coexpressing Gqi5 assessed as potentiation of acetylcholine-mediated calcium mobilization incubated for 144 secs prior to acetylcholine addition by Fluo-4-AM staining; assay type: functional, cell-based
T4 sequence (P08173 whole entry): T3 sequence (whole entry)
Summary of the method: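 hM4 stably cotransfected with chimeric Gqi5 in CHO-K1 cells. Cells plated overnight at 37 °C, loaded with Fluo-4 AM for 45 min at 37 °C in HBSS/20 mM HEPES/2.5 mM probenecid. Compound pretreated 144 s (0.3% DMSO final), then EC20 ACh, then EC80 ACh 86 s later; kinetic fluorescence at 37 °C.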

[13] = Drug uptake in rat brain assessed per gram of tissue at 10 mg/kg, po administered as single dose measured at 1 hr; assay type: ADME, organism-based; design: dose 10 mg/kg, route oral; details: read-out: Drug uptake
Summary of the method: (§2)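 Rats got a single 10 mg/kg oral dose. At a single 1 h time point, brain (ng/g tissue), plasma and hepatic portal vein concentrations were measured, giving brain:plasma and portal vein:plasma ratios. The portal vein:plasma ratio was taken as an indicator of the extent of oxidative metabolism.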

[14] = Mean residence time in rat at 1 mg/kg, iv; assay type: ADME, organism-based; design: dose 1 mg/kg, route intravenous; details: in vivo
[15] = biological target: T5, Muscarinic acetylcholine receptor M1 (Homo sapiens) (UniProt P11229); assay: Activity at human M1 receptor expressed in CHO-K1 cells coexpressing Gqi5 assessed as effect on acetylcholine induced calcium mobilization up to 30 uM incubated for 144 secs prior to acetylcholine addition by Fluo-4-AM staining; assay type: functional, cell-based
T5 sequence (whole entry): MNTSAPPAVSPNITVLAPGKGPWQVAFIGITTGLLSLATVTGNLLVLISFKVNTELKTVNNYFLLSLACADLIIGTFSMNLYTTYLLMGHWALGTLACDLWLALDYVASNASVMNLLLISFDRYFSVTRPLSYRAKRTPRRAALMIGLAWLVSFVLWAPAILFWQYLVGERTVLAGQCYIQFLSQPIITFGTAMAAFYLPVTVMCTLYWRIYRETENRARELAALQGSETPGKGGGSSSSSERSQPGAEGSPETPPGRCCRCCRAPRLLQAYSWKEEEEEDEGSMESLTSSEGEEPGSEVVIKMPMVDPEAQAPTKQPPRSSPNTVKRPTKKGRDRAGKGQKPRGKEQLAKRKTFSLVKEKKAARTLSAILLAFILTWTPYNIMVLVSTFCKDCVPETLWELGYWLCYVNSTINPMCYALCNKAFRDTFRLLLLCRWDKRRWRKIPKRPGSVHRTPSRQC

[16] = Drug uptake in rat hepatic portal vein at 10 mg/kg, po administered as single dose measured at 1 hr; assay type: ADME, organism-based; design: dose 10 mg/kg, route oral; details: read-out: Drug uptake; summary of the method: as §2
[17] = Volume of distribution at steady state in rat at 1 mg/kg, iv; assay type: ADME, organism-based; design: dose 1 mg/kg, route intravenous; details: in vivo, read-out: Vdss
[18] = Plasma clearance in rat; assay type: ADME, organism-based

Question: With `COc1ccc(C)c2sc(NC(=O)c3ccncc3)nc12` as the compound, how does the Activity [1] read?
Answer: inactive

Question: What about the Fu (Plasma [2]) of the same compound?
Answer: 1%

Question: What about the Activity [3] of the same compound?
Answer: inactive

Question: And the CLint scaled [4]?
Answer: 48.5 mL/min/kg

Question: What about the Activity [5] of the same compound?
Answer: inactive

Question: And the %max [6]?
Answer: 65.2%

Question: What about the half-life [7] of the same compound?
Answer: 0.95 h

Question: What about the AUC [8] of the same compound?
Answer: 1440 ng·h/mL

Question: What about the clearance [9] of the same compound?
Answer: 11.5 mL/min/kg

Question: And the concentration at 1 h [10]?
Answer: 3740 ng/mL

Question: And the Fu (Plasma [11])?
Answer: 3.2%

Question: What about the Fu (Brain) of the same compound?
Answer: 0.9%

Question: And the pEC50 [12]?
Answer: 5.89

Question: What about the concentration at 1 h [13] of the same compound?
Answer: 3090 ng/g

Question: And the MRT [14]?
Answer: 1.42 h

Question: What about the Activity [15] of the same compound?
Answer: inactive

Question: And the concentration at 1 h [16]?
Answer: 3070 ng/mL

Question: What about the Vd [17] of the same compound?
Answer: 0.97 L/kg

Question: For `Cc1cc(OCc2ccncc2)nc2sc(C(=O)NCc3cccc(F)c3F)c(N)c12`, which clearance [18] is on record?
Answer: > 100 mL/min/kg

Question: For `Cc1nc2sc(C(=O)NCc3ccncc3)c(N)c2c(C)c1Cl`, which clearance [18] is on record?
Answer: > 100 mL/min/kg

Question: Which clearance [18] does the source give for `COc1ccc(CNC(=O)c2sc3nc(C)cc(C)c3c2N)cc1` here?
Answer: > 100 mL/min/kg

Question: For `COc1ccc(C)c2sc(NC(=O)C3CCCCO3)nc12` (stereo unspecified), which %max [6] is on record?
Answer: 64.1%

Question: And the pEC50 [12]?
Answer: < 5.00

Question: With `COc1ccc(C)c2sc(NC(=O)C3=COCCO3)nc12` as the compound, how does the %max [6] read?
Answer: 55.7%

Question: And the pEC50 [12]?
Answer: 5.74

Question: For `COc1ccc(C)c2sc(NC(=O)c3cnccn3)nc12`, which %max [6] is on record?
Answer: 38.2%

Question: What about the pEC50 [12] of the same compound?
Answer: 5.95

Question: Which results are given for `COc1ccc(C)c2sc(NC(=O)c3cccnc3)nc12`?
Answer: %max [6]: 37.6%; pEC50 [12]: 5.63

Question: With `CCCC(=O)Nc1nc2c(OC)ccc(C)c2s1` as the compound, how does the %max [6] read?
Answer: 52.5%

Question: What about the pEC50 [12] of the same compound?
Answer: < 5.00
